According to ChEMBL document CHEMBL2434890, “Design, synthesis and structure-activity relationship of novel quinoxaline derivatives as cancer chemopreventive agent by inhibition of tyrosine kinase receptor” (Eur J Med Chem, 2013):

Test system: Raji
Test: Inhibition of TPA-induced EBV early antigen activation infected in human Raji cells assessed as antigen activity at 10 mol ratio/TPA after 48 hrs by immunofluorescence method relative to control
Type: cell-based
Parameters: scale not given: the % may be the effect or the level left
Details: human gammaherpesvirus 4; call rule not given here

Row | Structure (SMILES) | Activity [%]
1 | CCOC(=O)Cn1c(=O)c(N/N=C/c2ccc(N(C)C)cc2)nc2ccccc21 | 100
2 | NNc1nc2ccccc2[nH]c1=O | 100
3 | O=C1CN2C(=NN1)C(=O)Nc1ccccc12 | 100
4 | O=c1[nH]c2ccccc2nc1Cl | 100
5 | Oc1nc2ccccc2n2cnnc12 | 100
6 | CN(C)c1ccc(/C=N/Nc2nc3ccccc3[nH]c2=O)cc1 | 100
7 | Oc1nc2ccccc2nc1O | 100
8 | CC1(C)CC[C@]2(C(=O)O)CC[C@]3(C)C(=CC[C@@H]4[C@@]5(C)CC[C@H](O)C(C)(C)[C@@H]5CC[C@]43C)[C@@H]2C1 [OLEANOLIC_ACID] | 100
9 | O=c1[nH]c2ccccc2n2c(=O)c(O)nnc12 | 100
10 | Oc1nc2ccccc2n2c(O)nnc12 | 100
11 | O=C1CC(=O)N(c2nc3ccccc3[nH]c2=O)N1 | 100

Test system: Raji
Test: Inhibition of TPA-induced EBV early antigen activation infected in human Raji cells assessed as antigen activity at 1000 mol ratio/TPA after 48 hrs by immunofluorescence method relative to control
Type: cell-based
Parameters: scale not given: the % may be the effect or the level left
Details: human gammaherpesvirus 4

Row | Structure (SMILES) | Activity [%]
12 | CCOC(=O)Cn1c(=O)c(N/N=C/c2ccc(N(C)C)cc2)nc2ccccc21 | 12.7
13 | NNc1nc2ccccc2[nH]c1=O | 14.9
14 | O=C1CN2C(=NN1)C(=O)Nc1ccccc12 | 13.6
15 | O=c1[nH]c2ccccc2nc1Cl | 16.7
16 | Oc1nc2ccccc2n2cnnc12 | 18.6
17 | CN(C)c1ccc(/C=N/Nc2nc3ccccc3[nH]c2=O)cc1 | 13.9
18 | Oc1nc2ccccc2nc1O | 14.2
19 | CC1(C)CC[C@]2(C(=O)O)CC[C@]3(C)C(=CC[C@@H]4[C@@]5(C)CC[C@H](O)C(C)(C)[C@@H]5CC[C@]43C)[C@@H]2C1 [OLEANOLIC_ACID] | 12.7
20 | O=c1[nH]c2ccccc2n2c(=O)c(O)nnc12 | 14.2
21 | Oc1nc2ccccc2n2c(O)nnc12 | 15.6
22 | O=C1CC(=O)N(c2nc3ccccc3[nH]c2=O)N1 | 17.5

Test system: not listed separately
Test: Cytotoxicity against human Raji cells assessed as cell viability at 1000 mol ratio/TPA after 48 hrs by trypan blue staining method
Type: cell-based
Details: read-out: Activity
In short: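 Raji cells were treated as in the EBV-EA assay: 48 h at 37 °C with 4 mM n-butyric acid, […] and compound in DMSO (ca. 0.7%), dosed by mol ratio to TPA. Viability of the treated cells was determined by trypan blue staining.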

Row | Structure (SMILES) | viability at 48 h, 1000 mol ratio/TPA [%]
23 | CCOC(=O)Cn1c(=O)c(N/N=C/c2ccc(N(C)C)cc2)nc2ccccc21 | 60
24 | NNc1nc2ccccc2[nH]c1=O | 60
25 | O=C1CN2C(=NN1)C(=O)Nc1ccccc12 | 60
26 | O=c1[nH]c2ccccc2nc1Cl | 50
27 | Oc1nc2ccccc2n2cnnc12 | 60
28 | CN(C)c1ccc(/C=N/Nc2nc3ccccc3[nH]c2=O)cc1 | 60
29 | Oc1nc2ccccc2nc1O | 60
30 | CC1(C)CC[C@]2(C(=O)O)CC[C@]3(C)C(=CC[C@@H]4[C@@]5(C)CC[C@H](O)C(C)(C)[C@@H]5CC[C@]43C)[C@@H]2C1 [OLEANOLIC_ACID] | 70
31 | O=c1[nH]c2ccccc2n2c(=O)c(O)nnc12 | 60
32 | Oc1nc2ccccc2n2c(O)nnc12 | 60
33 | O=C1CC(=O)N(c2nc3ccccc3[nH]c2=O)N1 | 60

Test system: not listed separately
Test: Inhibition of TRK in human MCF7 cells after 48 hrs by ELISA
Type: cell-based
Details: not given
In short: (§1)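 HepG2 or MCF-7 cells, kept in DMEM with 10% heat-inactivated FCS and penicillin, seeded at 0.50×10⁶ per flask and treated 48 h at 37 °C, 5% CO₂ with compound in DMSO (2.5–40 μg/ml). Cells were homogenized in saline. TRK level was measured by double-antibody sandwich ELISA (OD 450 nm) against a standard curve, in triplicate. IC50 = 50% reduction of TRK relative to untreated cells.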

Row | Structure (SMILES) | IC50
34 | CCOC(=O)Cn1c(=O)c(N/N=C/c2ccc(N(C)C)cc2)nc2ccccc21 | 4.85 pmol/mL
35 | NNc1nc2ccccc2[nH]c1=O | 10.2 pmol/mL
36 | Oc1nc2ccccc2n2cnnc12 | Not Active
37 | CN(C)c1ccc(/C=N/Nc2nc3ccccc3[nH]c2=O)cc1 | 11.8 pmol/mL
38 | Oc1nc2ccccc2nc1O | Not Active
39 | O=c1[nH]c2ccccc2n2c(=O)c(O)nnc12 | 27.8 pmol/mL
40 | Oc1nc2ccccc2n2c(O)nnc12 | 30 pmol/mL

Test system: Raji
Test: Inhibition of TPA-induced EBV early antigen activation infected in human Raji cells assessed as antigen activity at 500 mol ratio/TPA after 48 hrs by immunofluorescence method relative to control
Type: cell-based
Parameters: scale not given: the % may be the effect or the level left
Details: human gammaherpesvirus 4

Row | Structure (SMILES) | Activity [%]
41 | CCOC(=O)Cn1c(=O)c(N/N=C/c2ccc(N(C)C)cc2)nc2ccccc21 | 47.6
42 | NNc1nc2ccccc2[nH]c1=O | 46.5
43 | O=C1CN2C(=NN1)C(=O)Nc1ccccc12 | 46.3
44 | O=c1[nH]c2ccccc2nc1Cl | 48.5
45 | Oc1nc2ccccc2n2cnnc12 | 48.2
46 | CN(C)c1ccc(/C=N/Nc2nc3ccccc3[nH]c2=O)cc1 | 42.2
47 | Oc1nc2ccccc2nc1O | 46.8
48 | CC1(C)CC[C@]2(C(=O)O)CC[C@]3(C)C(=CC[C@@H]4[C@@]5(C)CC[C@H](O)C(C)(C)[C@@H]5CC[C@]43C)[C@@H]2C1 [OLEANOLIC_ACID] | 30
49 | O=c1[nH]c2ccccc2n2c(=O)c(O)nnc12 | 47
50 | Oc1nc2ccccc2n2c(O)nnc12 | 47.2
51 | O=C1CC(=O)N(c2nc3ccccc3[nH]c2=O)N1 | 48

Test system: Raji
Test: Inhibition of TPA-induced EBV early antigen activation infected in human Raji cells assessed as antigen activity at 100 mol ratio/TPA after 48 hrs by immunofluorescence method relative to control
Type: cell-based
Parameters: scale not given: the % may be the effect or the level left
Details: human gammaherpesvirus 4

Row | Structure (SMILES) | Activity [%]
52 | CCOC(=O)Cn1c(=O)c(N/N=C/c2ccc(N(C)C)cc2)nc2ccccc21 | 78.6
53 | NNc1nc2ccccc2[nH]c1=O | 78.1
54 | O=C1CN2C(=NN1)C(=O)Nc1ccccc12 | 78
55 | O=c1[nH]c2ccccc2nc1Cl | 80.2
56 | Oc1nc2ccccc2n2cnnc12 | 84.2
57 | CN(C)c1ccc(/C=N/Nc2nc3ccccc3[nH]c2=O)cc1 | 71.7
58 | Oc1nc2ccccc2nc1O | 78.5
59 | CC1(C)CC[C@]2(C(=O)O)CC[C@]3(C)C(=CC[C@@H]4[C@@]5(C)CC[C@H](O)C(C)(C)[C@@H]5CC[C@]43C)[C@@H]2C1 [OLEANOLIC_ACID] | 80
60 | O=c1[nH]c2ccccc2n2c(=O)c(O)nnc12 | 78.6
61 | Oc1nc2ccccc2n2c(O)nnc12 | 79.1
62 | O=C1CC(=O)N(c2nc3ccccc3[nH]c2=O)N1 | 83.9

Test system: Raji
Test: Inhibition of TPA-induced EBV early antigen activation infected in human Raji cells after 48 hrs by immunofluorescence method relative to control
Type: cell-based
Details: human gammaherpesvirus 4

Row | Structure (SMILES) | inhibition
63 | CCOC(=O)Cn1c(=O)c(N/N=C/c2ccc(N(C)C)cc2)nc2ccccc21 | Dose-dependent effect
64 | NNc1nc2ccccc2[nH]c1=O | Dose-dependent effect
65 | O=C1CN2C(=NN1)C(=O)Nc1ccccc12 | Dose-dependent effect
66 | O=c1[nH]c2ccccc2nc1Cl | Dose-dependent effect
67 | Oc1nc2ccccc2n2cnnc12 | Dose-dependent effect
68 | CN(C)c1ccc(/C=N/Nc2nc3ccccc3[nH]c2=O)cc1 | Dose-dependent effect
69 | Oc1nc2ccccc2nc1O | Dose-dependent effect
70 | O=c1[nH]c2ccccc2n2c(=O)c(O)nnc12 | Dose-dependent effect
71 | Oc1nc2ccccc2n2c(O)nnc12 | Dose-dependent effect
72 | O=C1CC(=O)N(c2nc3ccccc3[nH]c2=O)N1 | Dose-dependent effect

Test system: not listed separately
Test: Inhibition of TRK in human HepG2 cells after 48 hrs by ELISA
Type: cell-based
Details: not given
In short: as §1

Row | Structure (SMILES) | IC50
73 | CCOC(=O)Cn1c(=O)c(N/N=C/c2ccc(N(C)C)cc2)nc2ccccc21 | 4.5 pmol/mL
74 | NNc1nc2ccccc2[nH]c1=O | 9 pmol/mL
75 | Oc1nc2ccccc2n2cnnc12 | Not Active
76 | CN(C)c1ccc(/C=N/Nc2nc3ccccc3[nH]c2=O)cc1 | 9.8 pmol/mL
77 | Oc1nc2ccccc2nc1O | Not Active
78 | O=c1[nH]c2ccccc2n2c(=O)c(O)nnc12 | 20 pmol/mL
79 | Oc1nc2ccccc2n2c(O)nnc12 | 25 pmol/mL
